Experiment [1] deals with Influenza A virus. The experiment can be described thus: microbe, parasite or virus in culture. The settings on record: MDCK, 72 h.
The test system of experiment [2] is Influenza A virus. The experiment can be described thus: microbe, parasite or virus in culture. The settings on record: (A/Brazil/1067/2008(H1N1)), MDCK, 72 h.
In experiment [3] the test system is Influenza A virus. The experiment in a line: microbe, parasite or virus in culture. Conditions: (A/duck/Vietnam/NCVD93/2007 clade 2.3.4 (H5N1)), MDCK, 72 h.
Experiment [4] deals with Influenza A virus. The experiment in a line: Antiviral activity against Influenza A virus (A/Mexico/4604/2009(H1N1)) infected in MDCK cells from ATCC assessed as log reduction in viral titer at 128 uM after 24 hrs by immunofluorescent assay. It is filed as functional. The procedure, abridged:
(§1)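 Yield reduction in MDCK-ATCC or MDCK-Mill Hill cells infected at MOI ∼0.01. Adsorption 1 h at 4°C, washed, then DMEM with 2 μg/ml TPCK-trypsin and drug. At 24 h, supernatants were titrated by immunofluorescent focus assay on MDCK cells with anti-NP monoclonals and FITC secondary. Titres as log10 FFU per 100 μl; detection limit <10 FFU. Quadruplicate, mean ± SD.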

The subject of experiment [5] is Influenza A virus. The experiment can be described thus: Antiviral activity against sInfluenza A virus (A/California/04/2009(H1N1)) infected in MDCK cells from Mill Hill assessed as log reduction in viral titer at 42.7 uM after 24 hrs by immunofluorescent assay. In kind it is functional. The procedure, abridged: (§2)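 MDCK cells (ATCC or Mill Hill) infected with 2009 pandemic H1N1 at MOI ~0.01, 1 h adsorption at 4°C, washed. DMEM with 2 μg/ml TPCK-trypsin plus drug for 24 h at 37°C. Supernatants titrated on MDCK cells by focus formation: methanol/acetic acid fixation, anti-nucleoprotein MAbs, FITC secondary, foci counted. Titre as log10 FFU per 100 μl; detection limit <10 FFU; quadruplicate wells.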

For experiment [6], the system named is Influenza A virus. The experiment can be described thus: Antiviral activity against Influenza A virus (A/California/04/2009(H1N1)) infected in MDCK cells from ATCC assessed as inhibition of viral replication after 3 days by microscopic analysis using crystal violet stain. It is filed as functional. The procedure, abridged: (§3)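 Confluent MDCK-ATCC monolayers infected with virus diluted to give 15–45 plaques/well. Adsorption 1 h at 37°C without drug, then washed. Overlaid with 0.8% agarose in MEM containing drug plus TPCK-trypsin: 3 μg/ml for seasonal viruses, 2 μg/ml for 2009 A(H1N1). Incubated 3 days at 37°C, 5% CO2. Ethanol-fixed, crystal violet-stained, plaques counted. EC50 by curve fit; duplicates on three occasions, mean ± SD.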

Experiment [7] has as its system Influenza A virus. The experiment in a line: Antiviral activity against adamantane-, oseltamivir-, zanamivir-susceptible Influenza A virus (A/Georgia/17/2006(H1N1)) infected in MDCK cells assessed as inhibition of viral replication after 3 days by microscopic analysis using crystal violet stain. In kind it is functional, organism-based. Conditions: 72 h. In a few lines: as §3

Experiment [8] relates to Influenza A virus. The experiment in a line: Antiviral activity against Influenza A virus (A/Illinois/10/2009(H1N1)) infected in MDCK cells from ATCC assessed as log reduction in viral titer at 42.7 uM after 24 hrs by immunofluorescent assay. It is filed as functional. The procedure, abridged: as §1
Experiment [9] relates to Influenza A virus. The experiment in a line: Antiviral activity against sInfluenza A virus (A/Washington/29/2009(H1N1)) infected in MDCK cells from ATCC assessed as log reduction in viral titer at 14.2 uM after 24 hrs by immunofluorescent assay. In kind it is functional, Influenza A virus (A/Washington/29/2009(H1N1)). The procedure, abridged:
as §2

For experiment [10], the system named is Influenza A virus. The experiment in a line: Antiviral activity against Influenza A virus (A/Mexico/4604/2009(H1N1)) infected in MDCK cells from ATCC assessed as log reduction in viral titer at 42.7 uM after 24 hrs by immunofluorescent assay. In kind it is functional. The procedure, abridged: as §1
Experiment [11] deals with Influenza A virus. The experiment can be described thus: Antiviral activity against Influenza A virus (A/Mexico/4604/2009(H1N1)) infected in MDCK cells from Mill Hill assessed as log reduction in viral titer at 128 uM after 24 hrs by immunofluorescent assay. In kind it is functional. The procedure, abridged:
as §1

In experiment [12] the test system is Influenza A virus. The experiment in a line: Antiviral activity against Influenza A virus (A/Illinois/10/2009(H1N1)) infected in MDCK cells from Mill Hill assessed as log reduction in viral titer at 14.2 uM after 24 hrs by immunofluorescent assay. In kind it is functional. The procedure, abridged:
as §1

For experiment [13], the system named is Influenza A virus. The experiment can be described thus: Antiviral activity against sInfluenza A virus (A/California/04/2009(H1N1)) infected in MDCK cells from Mill Hill assessed as log reduction in viral titer at 14.2 uM after 24 hrs by immunofluorescent assay. It is filed as functional. In a few lines: as §2
The subject of experiment [14] is Influenza A virus. The experiment can be described thus: microbe, parasite or virus in culture. The settings on record: (A/Ecuador/5179/2008(H1N1)), MDCK, 72 h.
For experiment [15], the system named is Influenza A virus. The experiment in a line: Antiviral activity against sInfluenza A virus (A/California/04/2009(H1N1)) infected in MDCK cells from ATCC assessed as log reduction in viral titer at 128 uM after 24 hrs by immunofluorescent assay. It is filed as functional. The procedure, abridged:
as §2

The test system of experiment [16] is Influenza A virus. The experiment can be described thus: Antiviral activity against Influenza A virus (A/California/04/2009(H1N1)) infected in MDCK cells from Mill Hill assessed as log reduction in viral titer at 1.6 uM after 24 hrs by immunofluorescent assay. In kind it is functional. In a few lines: as §1
In experiment [17] the test system is Influenza A virus. The experiment in a line: Antiviral activity against sInfluenza A virus (A/California/04/2009(H1N1)) infected in MDCK cells from ATCC assessed as log reduction in viral titer at 42.7 uM after 24 hrs by immunofluorescent assay. In kind it is functional. The procedure, abridged: as §2
For experiment [18], the system named is Influenza A virus. The experiment in a line: Antiviral activity against sInfluenza A virus (A/Washington/29/2009(H1N1)) infected in MDCK cells from Mill Hill assessed as log reduction in viral titer at 42.7 uM after 24 hrs by immunofluorescent assay. It is filed as functional, Influenza A virus (A/Washington/29/2009(H1N1)). In a few lines: as §2
Experiment [19] concerns Influenza A virus. The experiment can be described thus: Antiviral activity against Influenza A virus (A/Mexico/4604/2009(H1N1)) infected in MDCK cells from ATCC assessed as log reduction in viral titer at 14.2 uM after 24 hrs by immunofluorescent assay. In kind it is functional. The procedure, abridged: as §1
Experiment [20] relates to Influenza A virus. The experiment can be described thus: Antiviral activity against sInfluenza A virus (A/Washington/29/2009(H1N1)) infected in MDCK cells from ATCC assessed as log reduction in viral titer at 42.7 uM after 24 hrs by immunofluorescent assay. In kind it is functional, Influenza A virus (A/Washington/29/2009(H1N1)). In a few lines:
as §2

Experiment [21] concerns Influenza A virus. The experiment in a line: Antiviral activity against Influenza A virus (A/California/04/2009(H1N1)) infected in MDCK cells from Mill Hill assessed as inhibition of viral replication after 3 days by microscopic analysis using crystal violet stain. It is filed as functional.
Experiment [22] has as its system Influenza A virus. The experiment can be described thus: Antiviral activity against Influenza A virus (A/Washington/29/2009(H1N1)) infected in MDCK cells from Mill Hill assessed as log reduction in viral titer at 128 uM after 24 hrs by immunofluorescent assay. It is filed as functional. The procedure, abridged: as §1
Experiment [23] relates to Influenza A virus. The experiment can be described thus: Antiviral activity against Influenza A virus (A/Mexico/4604/2009(H1N1)) infected in MDCK cells from ATCC assessed as log reduction in viral titer at 4.7 uM after 24 hrs by immunofluorescent assay. In kind it is functional. In a few lines:
as §1

In experiment [24] the test system is Influenza A virus. The experiment can be described thus: microbe, parasite or virus in culture. The settings on record: MDCK, 72 h. This is another data set of the same source.

The text below walks through data of ChEMBL document CHEMBL1671691 (Antimicrob Agents Chemother, 2010).

In general, EC50 refers to the concentration at which the effect is half-maximal.

Regarding `NC(=O)c1nc(F)cnc1O` [FAVIPIRAVIR], the half-maximal effective concentration (EC50) in the experiment with Influenza A virus [1] was 3630 nM; in the experiment with Influenza A virus [2] it was 1850 nM; with Influenza A virus [3] it was 1590 nM; with Influenza A virus [7], 1460 nM; in the experiment on Influenza A virus [14], 2480 nM; in the experiment on Influenza A virus [24], 380 nM. Also, the log10FFU in the experiment with Influenza A virus [4] was under 1; in the experiment with Influenza A virus [5] it was under 1; with Influenza A virus [6], 0.48; with Influenza A virus [8] it was 2.1; with Influenza A virus [9] it was 2.2; in the experiment on Influenza A virus [10] it was 1.8. The log10FFU is under 1 in the experiment with Influenza A virus [11]; 1.8 in the experiment with Influenza A virus [12]; 2.3 in the experiment with Influenza A virus [13]; under 1 with Influenza A virus [15]; 4.1 in the experiment on Influenza A virus [16]; under 1 in the experiment on Influenza A virus [17]. Further, the log10FFU in the experiment with Influenza A virus [18] is 1.5; in the experiment on Influenza A virus [19], 2.4; in the experiment on Influenza A virus [20], 1.8; in the experiment on Influenza A virus [21], 3.75; with Influenza A virus [22] it was under 1; in the experiment on Influenza A virus [23], 3.5.
